Results: ChEMBL document CHEMBL1134691, “3-Phenyl-5-acyloxymethyl-2H,5H-furan-2-ones: synthesis and biological activity of a novel group of potential antifungal drugs” (2001)
Values after ≈ are worked out from the molar mass of the structure shown.

Experiments:
[1] = system: Lichtheimia corymbifera; experiment: In vitro inhibition of Absidia corymbifera 272 growth for 24 hours.; assay type: functional; conditions: Lichtheimia corymbifera, 24 h; read-out: MIC
Summary of the method: (§1)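 Filamentous isolates tested by microdilution per NCCLS M27-A in RPMI 1640 plus L-glutamine, buffered with 0.165 M MOPS to pH 7.0. Final inoculum 5 × 10^3 cfu/mL. Compounds in DMSO (final ≤2%), 2-fold series over 1000–0.24 µmol/L. Plates held at 35 °C and read visually after 24 and 48 h. MIC taken as 80% inhibition of control growth; determined twice in duplicate.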

[2] = system: Lichtheimia corymbifera; experiment: In vitro inhibition of Absidia corymbifera 272 growth for 48 hours.; assay type: functional; conditions: Lichtheimia corymbifera, 48 h; read-out: MIC; summary of the method: as §1
[3] = system: Pichia kudriavzevii; experiment: Inhibition of Candida krusei ATCC 6258 growth for 24 hours in vitro.; assay type: functional; conditions: Pichia kudriavzevii, ATCC 6258, 24 h; read-out: MIC
Summary of the method: (§2)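 NCCLS M27-A broth microdilution in RPMI 1640 with L-glutamine and 0.165 M MOPS, pH 7.0. Isolates kept on Sabouraud dextrose agar. Inoculum 5 × 10^3 cfu/mL final. Compounds were diluted in DMSO (≤2% final) and tested in 2-fold dilutions of 1000–0.24 µmol/L. Incubation at 35 °C, OD540 read at 24 and 48 h. MIC = 80% growth inhibition versus control; assays run twice in duplicate.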

[4] = system: Pichia kudriavzevii; experiment: Inhibition of Candida krusei ATCC 6258 growth for 48 hours in vitro.; assay type: functional; conditions: Pichia kudriavzevii, ATCC 6258, 48 h; read-out: MIC; summary of the method: as §2
[5] = system: Pichia kudriavzevii; experiment: Inhibition of Candida krusei E28 growth for 24 hours in vitro.; assay type: functional; conditions: Pichia kudriavzevii, 24 h; read-out: MIC; summary of the method: as §2
[6] = system: Pichia kudriavzevii; experiment: Inhibition of Candida krusei E28 growth for 48 hours in vitro.; assay type: functional; conditions: Pichia kudriavzevii, 48 h; read-out: MIC; summary of the method: as §2
[7] = system: Aspergillus fumigatus; experiment: Inhibition of Aspergillus fumigatus 231 growth for 48 hours in vitro.; assay type: functional; conditions: Aspergillus fumigatus, 48 h; read-out: MIC; summary of the method: as §1
[8] = system: Clavispora lusitaniae; experiment: Inhibition of Candida lusitaniae 2446/I growth for 24 hours in vitro.; assay type: functional; conditions: Clavispora lusitaniae, 24 h; read-out: MIC; summary of the method: as §2
[9] = system: Clavispora lusitaniae; experiment: Inhibition of Candida lusitaniae 2446/I growth for 48 hours in vitro.; assay type: functional; conditions: Clavispora lusitaniae, 48 h; read-out: MIC; summary of the method: as §2
[10] = system: Candida parapsilosis; experiment: Inhibition of Candida parapsilosis ATCC 22019 growth for 24 hours in vitro.; assay type: functional; conditions: Lodderomyces parapsilosis, ATCC 22019, 24 h; read-out: MIC; summary of the method: as §2
[11] = system: Candida parapsilosis; experiment: Inhibition of Candida parapsilosis ATCC 22019 growth for 48 hours in vitro.; assay type: functional; conditions: Lodderomyces parapsilosis, ATCC 22019, 48 h; read-out: MIC; summary of the method: as §2
[12] = system: Candida albicans; experiment: Inhibition of Candida albicans ATCC 44859 growth for 24 hours in vitro.; assay type: functional; conditions: Candida albicans, ATCC 44859, 24 h; read-out: MIC; summary of the method: as §2
[13] = system: Candida albicans; experiment: Inhibition of Candida albicans ATCC 44859 growth for 48 hours in vitro.; assay type: functional; conditions: Candida albicans, ATCC 44859, 48 h; read-out: MIC; summary of the method: as §2
[14] = system: Candida albicans; experiment: Inhibition of Candida albicans ATCC 90028 for 24 hours in vitro.; assay type: functional; conditions: Candida albicans, ATCC 90028, 24 h; read-out: MIC; summary of the method: as §2
[15] = system: Candida albicans; experiment: Inhibition of Candida albicans ATCC 90028 for 48 hours in vitro.; assay type: functional; conditions: Candida albicans, ATCC 90028, 48 h; read-out: MIC; summary of the method: as §2
[16] = system: Nakaseomyces glabratus; experiment: Inhibition of Candida glabrata 20/I growth for 24 hours in vitro.; assay type: functional; conditions: Nakaseomyces glabratus, 24 h; read-out: MIC; summary of the method: as §2
[17] = system: Nakaseomyces glabratus; experiment: Inhibition of Candida glabrata 20/I growth for 48 hours in vitro.; assay type: functional; conditions: Nakaseomyces glabratus, 48 h; read-out: MIC; summary of the method: as §2
[18] = system: Candida tropicalis; experiment: Inhibition of Candida tropicalis 156 growth for 24 hours in vitro.; assay type: functional; conditions: Candida tropicalis, 24 h; read-out: MIC; summary of the method: as §2
[19] = system: Trichosporon beigelii; experiment: Inhibition of Trichosporon beigelli 1188 for 24 hours in vitro.; assay type: functional; conditions: Trichosporon beigelii, 24 h; read-out: MIC
Summary of the method: (§3)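 Microdilution following NCCLS M27-A. Medium: RPMI 1640 with L-glutamine, 0.165 M MOPS, pH 7.0. Final inoculum 5 × 10^3 cfu/mL. Compounds dissolved in DMSO, final ≤2%, serially halved from 1000 to 0.24 µmol/L. Incubated at 35 °C and read at 24 and 48 h. MIC defined as 80% inhibition of control growth; run twice in duplicate.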

[20] = system: Trichosporon beigelii; experiment: Inhibition of Trichosporon beigelli 1188 for 48 hours in vitro.; assay type: functional; conditions: Trichosporon beigelii, 48 h; read-out: MIC; summary of the method: as §3
[21] = Inhibition of Trichophyton mentagrophytes 445 growth for 72 hours in vitro.; assay type: functional, Arthroderma benhamiae; conditions: Trichophyton benhamiae, 72 h; read-out: MIC
Summary of the method: (§4)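 Dermatophyte grown in MOPS-buffered (0.165 M, pH 7.0) RPMI 1640 containing L-glutamine, in an M27-A microdilution format. Inoculum 5 × 10^3 cfu/mL final. Compounds from DMSO stocks (≤2% final), 2-fold dilutions 1000–0.24 µmol/L. Incubated at 35 °C, growth judged visually at 72 and 120 h. MIC endpoint is 80% inhibition relative to control; measured twice in duplicate.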

[22] = Inhibition of Trichophyton mentagrophytes 445 growth for 120 hours in vitro.; assay type: functional, Arthroderma benhamiae; conditions: Trichophyton benhamiae, 120 h; read-out: MIC; summary of the method: as §4
[23] = system: Aspergillus fumigatus; experiment: Inhibition of Aspergillus fumigatus 231 growth for 24 hours in vitro.; assay type: functional; conditions: Aspergillus fumigatus, 24 h; read-out: MIC; summary of the method: as §1
[24] = system: Candida tropicalis; experiment: Inhibition of Candida tropicalis 156 growth for 48 hours in vitro.; assay type: functional; conditions: Candida tropicalis, 48 h; read-out: MIC; summary of the method: as §2

MIC [1]: 62.5 µM (≈ 16.4 µg/mL)
MIC [2]: 62.5 µM (≈ 16.4 µg/mL)
MIC [3]: 62.5 µM (≈ 16.4 µg/mL)
MIC [4]: 125 µM (≈ 32.8 µg/mL)
MIC [5]: 62.5 µM (≈ 16.4 µg/mL)
MIC [6]: 125 µM (≈ 32.8 µg/mL)
MIC [7]: 31.2 µM (≈ 8.2 µg/mL)
MIC [8]: 31.2 µM (≈ 8.2 µg/mL)
MIC [9]: 62.5 µM (≈ 16.4 µg/mL)
MIC [10]: 31.2 µM (≈ 8.2 µg/mL)
MIC [11]: 62.5 µM (≈ 16.4 µg/mL)
MIC [12]: < 0.98 µM
MIC [13]: 15.6 µM (≈ 4.1 µg/mL)
MIC [14]: 31.2 µM (≈ 8.2 µg/mL)
MIC [15]: 31.2 µM (≈ 8.2 µg/mL)
MIC [16]: 31.2 µM (≈ 8.2 µg/mL)
MIC [17]: 31.2 µM (≈ 8.2 µg/mL)
MIC [18]: 31.2 µM (≈ 8.2 µg/mL)
MIC [19]: 62.5 µM (≈ 16.4 µg/mL)
MIC [20]: 62.5 µM (≈ 16.4 µg/mL)
MIC [21]: 7.81 µM (≈ 2.05 µg/mL)
MIC [22]: 7.81 µM (≈ 2.05 µg/mL)
MIC [23]: 3.91 µM (≈ 1.03 µg/mL)
MIC [24]: 62.5 µM (≈ 16.4 µg/mL)
SMILES: COc1ccc(C2=CC(COC(C)=O)OC2=O)cc1 (centres undefined)
